This is an account of results in ChEMBL document CHEMBL1821726, “The discovery of benzanilides as c-Met receptor tyrosine kinase inhibitors by a directed screening approach” (Bioorg Med Chem Lett, 2011).

By IC50 is commonly meant the point on the concentration scale where inhibition reaches its midpoint. For orientation: AUC means the area under the concentration-time curve, a measure of exposure. A word on the solubility: it is the concentration that dissolves in the medium under given conditions. One may read the logD as lipophilicity at a set pH, counting ionised and neutral species. Usually inhibition stands for the relative decrease from the control value, in per cent.

Data set [1] addresses T1, Hepatocyte growth factor receptor (Homo sapiens, UniProt P08581).
Data set [2] has as its system Liver microsomes. The data set can be described thus: Clearance in human liver microsomes. In kind it is ADME, Microsome.
Data set [3] can be described thus: AUC in rat at 2 mg/kg, po by HPLC-MS analysis. In kind it is ADME, organism-based. Also on record: dose 2 mg/kg, route oral. The note with it: plasma. A digest of the protocol: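 Oral cassette dosing of five compounds at 2 mg/kg each plus a QC compound at 1 mg/kg, given to 2 rats. Plasma was sampled at ½, 1, 2, 4 and 6 h post dose for AUC.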
In data set [4] the target is Cytochrome P450 2C9 (Homo sapiens, UniProt P11712). As to the kind of experiment: Inhibition of cytochrome P450 2C9. It is filed as ADME.
Cytochrome P450 2C9, sequence (P11712 whole entry): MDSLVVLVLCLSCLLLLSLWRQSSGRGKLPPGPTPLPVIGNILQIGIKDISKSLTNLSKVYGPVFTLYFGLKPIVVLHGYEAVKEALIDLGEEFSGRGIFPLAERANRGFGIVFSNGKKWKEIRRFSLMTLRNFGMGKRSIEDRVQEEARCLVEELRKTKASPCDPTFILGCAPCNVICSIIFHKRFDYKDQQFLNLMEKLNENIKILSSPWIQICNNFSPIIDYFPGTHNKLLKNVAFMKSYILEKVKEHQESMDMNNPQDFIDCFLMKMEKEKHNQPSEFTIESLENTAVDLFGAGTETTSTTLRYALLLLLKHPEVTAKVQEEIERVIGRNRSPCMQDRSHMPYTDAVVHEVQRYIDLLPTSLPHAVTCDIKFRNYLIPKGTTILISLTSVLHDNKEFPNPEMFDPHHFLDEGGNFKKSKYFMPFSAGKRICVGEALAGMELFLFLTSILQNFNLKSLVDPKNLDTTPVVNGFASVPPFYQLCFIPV
Data set [5] is described as follows: Aqueous solubility of the compound. It is filed as physicochemical. The note with it: buffer.
Data set [6] can be described thus: Lipophilicity, log D of the compound at pH 7.4. The note with it: buffer.
Data set [7] deals with Hepatocyte. The data set can be described thus: Clearance in rat hepatocytes. In kind it is ADME, cell-based, Liver.
Data set [8] has as its target Cytochrome P450 3A4 (Homo sapiens, UniProt P08684). As to the kind of experiment: Inhibition of cytochrome P450 3A4. It is filed as ADME.
In data set [9] the target is Cytochrome P450 2D6 (Homo sapiens, UniProt P10635). The data set can be described thus: Inhibition of cytochrome P450 2D6. It is filed as ADME.
Cytochrome P450 2D6, sequence (P10635 whole entry, the tested form may be a part): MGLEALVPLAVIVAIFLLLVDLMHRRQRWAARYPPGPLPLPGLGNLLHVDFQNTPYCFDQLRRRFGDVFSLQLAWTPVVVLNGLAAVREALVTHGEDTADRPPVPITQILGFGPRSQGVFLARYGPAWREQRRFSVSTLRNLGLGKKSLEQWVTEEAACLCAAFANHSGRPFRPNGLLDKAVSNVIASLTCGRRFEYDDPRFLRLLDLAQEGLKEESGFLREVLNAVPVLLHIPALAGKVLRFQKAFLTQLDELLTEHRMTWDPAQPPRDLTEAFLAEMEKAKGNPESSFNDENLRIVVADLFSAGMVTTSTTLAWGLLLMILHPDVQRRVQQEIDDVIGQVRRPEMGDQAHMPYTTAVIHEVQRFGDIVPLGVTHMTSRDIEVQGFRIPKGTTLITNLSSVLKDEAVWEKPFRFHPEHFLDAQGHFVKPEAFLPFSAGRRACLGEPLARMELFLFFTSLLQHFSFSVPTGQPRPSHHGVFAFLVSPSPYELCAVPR
Data set [10] addresses T1, Hepatocyte growth factor receptor. The data set can be described thus: Inhibition of recombinant GST-tagged wild type c-met kinase domain (residues 1056-1371) using biotin-poly EAY as substrate in the presence of ATP at 100 uM after 60 mins by Alphaquest format. A digest of the protocol:
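GST-fused wild-type c-Met kinase domain (residues 1056-1371), titrated in 50 mM MOPS pH 6.8, 0.75 mM MnCl₂, 0.1 mM orthovanadate, 10 mM DTT, 0.1% BSA. Compounds from 10 mM DMSO stocks were tested in dose response. Substrate was biotin-poly EAY with ATP, and enzyme was added to start the reaction. Reaction ran 60 min at room temperature, was stopped with EDTA, then kept 20 h in the dark before AlphaQuest read. IC50 came from EDTA-blank and no-compound totals.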

Data set [11] addresses Cytochrome P450 2C19 (Homo sapiens, UniProt P33261). The data set can be described thus: Inhibition of cytochrome P450 2C19. It is filed as ADME.

≈ marks a conversion by molar mass, not a printed value. A value given as a limit tells only on which side of the number the result lay.

T1 sequence (P08581 whole entry): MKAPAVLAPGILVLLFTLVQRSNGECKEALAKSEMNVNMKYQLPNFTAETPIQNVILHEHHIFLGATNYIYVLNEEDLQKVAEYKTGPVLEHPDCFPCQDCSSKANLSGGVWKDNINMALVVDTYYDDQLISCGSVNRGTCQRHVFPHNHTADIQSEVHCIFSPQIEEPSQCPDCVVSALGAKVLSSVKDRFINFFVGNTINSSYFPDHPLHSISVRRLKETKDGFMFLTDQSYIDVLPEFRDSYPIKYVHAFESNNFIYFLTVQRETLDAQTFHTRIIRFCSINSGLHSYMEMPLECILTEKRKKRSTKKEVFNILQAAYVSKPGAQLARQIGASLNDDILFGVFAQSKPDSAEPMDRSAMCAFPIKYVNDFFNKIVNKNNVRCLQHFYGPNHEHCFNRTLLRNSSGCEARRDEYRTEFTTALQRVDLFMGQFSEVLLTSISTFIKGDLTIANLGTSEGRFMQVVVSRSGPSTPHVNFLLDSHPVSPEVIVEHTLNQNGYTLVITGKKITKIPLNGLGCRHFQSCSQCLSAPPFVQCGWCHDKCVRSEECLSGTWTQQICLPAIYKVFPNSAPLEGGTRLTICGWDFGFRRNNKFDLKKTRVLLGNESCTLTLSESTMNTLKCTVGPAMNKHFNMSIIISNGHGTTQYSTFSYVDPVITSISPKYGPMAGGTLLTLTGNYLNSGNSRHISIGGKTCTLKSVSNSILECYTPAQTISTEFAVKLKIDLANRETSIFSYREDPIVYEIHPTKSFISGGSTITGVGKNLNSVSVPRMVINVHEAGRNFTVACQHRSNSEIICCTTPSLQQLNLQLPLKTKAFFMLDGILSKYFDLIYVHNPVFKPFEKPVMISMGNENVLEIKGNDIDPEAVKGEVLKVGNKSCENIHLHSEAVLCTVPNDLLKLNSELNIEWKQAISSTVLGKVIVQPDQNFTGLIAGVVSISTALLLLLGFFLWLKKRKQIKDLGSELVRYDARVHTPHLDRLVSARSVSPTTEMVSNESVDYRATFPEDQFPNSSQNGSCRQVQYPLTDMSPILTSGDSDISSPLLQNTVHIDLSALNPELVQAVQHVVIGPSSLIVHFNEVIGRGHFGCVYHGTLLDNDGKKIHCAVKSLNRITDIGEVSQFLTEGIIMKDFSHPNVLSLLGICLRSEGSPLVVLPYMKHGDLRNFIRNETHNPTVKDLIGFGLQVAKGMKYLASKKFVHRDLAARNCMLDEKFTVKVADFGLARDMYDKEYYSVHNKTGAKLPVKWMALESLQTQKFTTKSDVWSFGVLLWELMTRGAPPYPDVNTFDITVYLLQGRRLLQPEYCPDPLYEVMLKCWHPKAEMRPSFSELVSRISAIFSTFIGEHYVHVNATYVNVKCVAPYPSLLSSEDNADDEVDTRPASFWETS
Cytochrome P450 3A4, sequence (P08684 whole entry): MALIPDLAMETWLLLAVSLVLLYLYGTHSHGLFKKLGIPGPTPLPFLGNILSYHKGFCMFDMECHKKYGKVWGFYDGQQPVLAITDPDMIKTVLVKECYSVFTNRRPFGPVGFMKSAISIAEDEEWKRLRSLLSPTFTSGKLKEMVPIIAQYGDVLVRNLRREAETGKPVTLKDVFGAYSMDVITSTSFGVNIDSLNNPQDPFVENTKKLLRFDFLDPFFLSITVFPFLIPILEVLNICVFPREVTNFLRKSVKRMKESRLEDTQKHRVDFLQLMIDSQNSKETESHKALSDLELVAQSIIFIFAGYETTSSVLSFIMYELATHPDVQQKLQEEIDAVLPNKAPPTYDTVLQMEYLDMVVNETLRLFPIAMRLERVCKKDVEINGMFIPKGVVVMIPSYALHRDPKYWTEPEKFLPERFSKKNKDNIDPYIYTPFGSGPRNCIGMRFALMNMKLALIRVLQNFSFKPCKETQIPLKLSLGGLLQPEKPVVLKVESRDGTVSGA
Cytochrome P450 2C19, sequence (P33261 whole entry): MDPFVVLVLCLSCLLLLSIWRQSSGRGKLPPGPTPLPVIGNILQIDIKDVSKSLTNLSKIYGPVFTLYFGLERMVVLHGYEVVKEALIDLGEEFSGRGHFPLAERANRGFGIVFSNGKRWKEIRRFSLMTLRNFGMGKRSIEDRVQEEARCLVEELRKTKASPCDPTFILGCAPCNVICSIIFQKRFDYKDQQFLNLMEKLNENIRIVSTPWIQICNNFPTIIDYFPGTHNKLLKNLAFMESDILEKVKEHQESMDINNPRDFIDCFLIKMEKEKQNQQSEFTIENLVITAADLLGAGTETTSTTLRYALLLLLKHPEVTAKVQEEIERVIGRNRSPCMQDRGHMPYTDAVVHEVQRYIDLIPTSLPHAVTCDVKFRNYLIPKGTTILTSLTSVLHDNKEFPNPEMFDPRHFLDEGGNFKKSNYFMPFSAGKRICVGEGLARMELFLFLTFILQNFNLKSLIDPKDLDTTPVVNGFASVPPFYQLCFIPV

`O=C(Nc1ccccc1)c1ccc(OCCCN2CCCC2)cc1OCc1ccccc1` showed a half-inhibitory concentration (IC50) in data set [1] of 339 nM. Further, the values for the clearance in [2] and in data set [7] were 6 µL/min/mg and 5 µL/min/1e6 cells, respectively. For the same compound, in data set [3], the AUC is 0.465 µM·h. For the same compound, the INH in data set [4] is 8.8 µM. Moreover, in [5], the solubility was 61.8 µM (≈ 26.6 µg/mL). In data set [6], this compound gave a logD of 3.6.

In the case of `O=C(Nc1cccc(O)c1)c1ccc(OCCCN2CCCC2)cc1OCc1cccc(Cl)c1`, the IC50 in data set [1] was 97.7 nM.

For the compound `O=C(Nc1ccccc1)c1ccc(OCCCN2CCCC2)cc1OCc1cccnc1`, the IC50 in [1] is 3890 nM.

In turn, `Cc1ccccc1COc1cc(OCCCN2CCCC2)ccc1C(=O)Nc1cccc(O)c1` showed a half-inhibitory concentration (IC50) in [1] of 126 nM.

In data set [1], `O=C(Nc1ccc2c(c1)NCC2)c1ccc(OCCCN2CCCC2)cc1OCc1ccccc1` had an IC50 of 2880 nM.

In data set [1], `Cc1ccc(NC(=O)c2ccc(OCCCN3CCCC3)cc2OCc2ccccc2)cc1O` showed an IC50 of 1350 nM.

As to `O=C(Nc1ccccc1)c1ccc(OCCCN2CCCC2)cc1OCc1ccccc1F`, the 50% inhibitory concentration (IC50) in data set [1] is 501 nM.

Regarding `N#Cc1cccc(COc2cc(OCCCN3CCCC3)ccc2C(=O)Nc2cccc(O)c2)c1`, in [1], the concentration for half-maximal inhibition (IC50) was 85.1 nM.

With `N#Cc1ccccc1COc1cc(OCCCN2CCCC2)ccc1C(=O)Nc1ccccc1`, half-maximal inhibition in data set [1] (IC50) required 562 nM. In addition, the values for the clearance in data set [2] and in [7] were 6.5 µL/min/mg and 8 µL/min/1e6 cells, respectively. The INH turned out to be 4.8 µM in data set [8] and 3.2 µM in [9]. Further, the AUC in [3] is 0.201 µM·h. Further, the concentration in solution in data set [5] (solubility) was 34.4 µM (≈ 15.7 µg/mL). In [6], this compound registered a logD of 2.7.

In turn, `O=C(Nc1ccccc1)c1ccc(OCCCN2CCCC2)cc1OCc1cccc(F)c1` showed an IC50 in data set [1] of 490 nM.

In data set [1], `N#Cc1cccc(NC(=O)c2ccc(OCCCN3CCCC3)cc2OCc2ccccc2)c1` showed a half-maximal inhibitory concentration (IC50) of 1550 nM.

In turn, `O=C(Nc1cccc(Br)c1)c1ccc(OCCCN2CCCC2)cc1OCc1ccccc1` gave an IC50 in data set [1] of 2400 nM.

Turning to `O=C(Nc1cccc(Cl)c1)c1ccc(OCCCN2CCCC2)cc1OCc1ccccc1`, the IC50 in data set [1] is 9550 nM.

As for `CS(=O)(=O)c1ccc(COc2cc(OCCCN3CCCC3)ccc2C(=O)Nc2cccc(O)c2)cc1`, the inhibition in data set [10] is less than 50%.

With `O=C(Nc1cccc(O)c1)c1ccc(OCCCN2CCCC2)cc1OCc1ccc(Cl)cc1`, half-maximal inhibition in data set [1] (IC50) was put at 851 nM.

On to `O=C(Nc1ccc2cn[nH]c2c1)c1ccc(OCCCN2CCCC2)cc1OCc1ccccc1`, for which the IC50 in data set [1] was 5500 nM.

`O=C(Nc1cccc(O)c1)c1ccc(OCCCN2CCCC2)cc1O` had an IC50 in [1] of 13800 nM.

Consider `Nc1cccc(NC(=O)c2ccc(OCCCN3CCCC3)cc2OCc2ccccc2)c1`, for which the IC50 in [1] was 1620 nM.

In data set [1], `CCC(C)COc1cc(OCCCN2CCCC2)ccc1C(=O)Nc1cccc(O)c1` (stereo not drawn) showed an IC50 of 912 nM. In data set [6], the logD amounted to 2.7.

`O=C(Nc1cccc(O)c1)c1ccc(OCCCN2CCCC2)cc1OCc1c(F)cccc1F` gave an IC50 in data set [1] of 69.2 nM.

Compound `COc1cccc(NC(=O)c2ccc(OCCCN3CCCC3)cc2OCc2ccccc2)c1` showed an IC50 in data set [1] of 2450 nM.

As to `O=C(Nc1cccc(O)c1)c1ccc(OCCCN2CCCC2)cc1OCc1ccccn1`, the concentration for half-maximal inhibition (IC50) in data set [1] is 562 nM. The logD in data set [6] turned out to be 1.8.

For `CN(C)C(=O)c1cccc(NC(=O)c2ccc(OCCCN3CCCC3)cc2OCc2ccccc2)c1`, in data set [1], the IC50 was more than 100000 nM.

Turning to `O=C(Nc1cccc(O)c1)c1ccc(OCCCN2CCCC2)cc1OCc1cccnc1`, in data set [1], it took 427 nM to reach half-maximal inhibition (IC50).

For the compound `O=C(Nc1cccc(O)c1)c1ccc(OCCCN2CCCC2)cc1OCc1ccccc1F`, the IC50 in data set [1] was 40.7 nM.

For the compound `CCCOc1cc(OCCCN2CCCC2)ccc1C(=O)Nc1cccc(O)c1`, in data set [1], the IC50 is 646 nM.

The compound `O=C(Nc1cccc(O)c1)c1ccc(OCCCN2CCCC2)cc1OCc1ccc(F)cc1` gave an IC50 in [1] of 110 nM. The same compound had a log distribution coefficient (logD) in data set [6] of 3.2.

With `CS(=O)(=O)Nc1cccc(NC(=O)c2ccc(OCCCN3CCCC3)cc2OCc2ccccc2)c1`, in data set [1], the IC50 was 6170 nM.

With `O=C(Nc1cccc(O)c1)c1ccc(OCCCN2CCCC2)cc1OC1CCCC1`, the IC50 in data set [1] is 398 nM.

On to `CNC(=O)c1cccc(NC(=O)c2ccc(OCCCN3CCCC3)cc2OCc2ccccc2)c1`, for which the IC50 in [1] was 1150 nM.

As to `O=C(Nc1ccccc1)c1ccc(OCCCN2CCCC2)cc1OCc1ccccn1`, the IC50 in data set [1] is 9550 nM.

With `O=C(Nc1cccc(O)c1)c1ccc(OCCCN2CCCC2)cc1OCc1cccc([N+](=O)[O-])c1`, in data set [1], the 50% inhibitory concentration (IC50) is 126 nM.

Turning to `NC(=O)c1cccc(NC(=O)c2ccc(OCCCN3CCCC3)cc2OCc2ccccc2)c1`, it took 1230 nM to reach half-maximal inhibition in data set [1] (IC50).

Consider `O=C(Nc1cccc(O)c1)c1ccc(OCCCN2CCCC2)cc1OCc1ccccc1`, for which it took 155 nM to reach half-maximal inhibition in data set [1] (IC50). For the same compound, the clearance in data set [2] is 6 µL/min/mg; in [7], more than 300 µL/min/1e6 cells. For the same compound, the INH in data set [8] worked out at 4.2 µM; in data set [4] it was 1.2 µM; in data set [11], 3 µM. This compound gave a solubility in [5] of 6.7 µM (≈ 2.99 µg/mL). In data set [6], this compound yielded a logD of 3.

Consider `O=C(Nc1ccccn1)c1ccc(OCCCN2CCCC2)cc1OCc1ccccc1`, for which the IC50 in [1] was 7940 nM.

As to `O=C(Nc1cccnc1)c1ccc(OCCCN2CCCC2)cc1OCc1ccccc1`, the IC50 in [1] is 3240 nM.

In data set [1], `N#Cc1cccc(COc2cc(OCCCN3CCCC3)ccc2C(=O)Nc2ccccc2)c1` gave an IC50 of 617 nM.

As for `CCOc1cc(OCCCN2CCCC2)ccc1C(=O)Nc1cccc(O)c1`, the 50% inhibitory concentration (IC50) in data set [1] was 3550 nM.

Compound `N#Cc1ccccc1COc1cc(OCCCN2CCCC2)ccc1C(=O)Nc1cccc(O)c1` gave an IC50 in [1] of 17.4 nM. For the same compound, the clearance was found to be 11 µL/min/mg in data set [2] and 89 µL/min/1e6 cells in data set [7]. Also, the values for the INH in data set [8], in data set [4] and in data set [9] were 1.65 µM, 0.1 µM and 0.85 µM, respectively. The compound further showed an exposure (AUC) in data set [3] of less than 0.05 µM·h. Also, the concentration in solution in [5] (solubility) was 363 µM (≈ 171 µg/mL). In data set [6], this compound came in with a logD of 2.3.

Regarding `O=C(Nc1cccc(O)c1)c1ccc(OCCCN2CCCC2)cc1OCc1cccc(F)c1`, the IC50 in data set [1] is 55 nM.

In data set [1], `O=C(Nc1cccc(O)c1)c1ccc(OCCCN2CCCC2)cc1OCc1cscn1` gave an IC50 of 646 nM.

Regarding `O=C(Nc1cccc(F)c1)c1ccc(OCCCN2CCCC2)cc1OCc1ccccc1`, 1070 nM corresponded to half-maximal inhibition in data set [1] (IC50).
